Experimental data: ChEMBL document CHEMBL3822354, “Synthesis and evaluation of 2-pyridinylpyrimidines as inhibitors of HIV-1 structural protein assembly” (Bioorg Med Chem Lett, 2016)
≈ marks a conversion by molar mass, not a printed value.

Key:
[1] = target: Structural capsid protein (Human immunodeficiency virus 1, UniProt Q76129); assay: Inhibition of CAI-biotin peptide binding to GST-tagged HIV1 capsid C-terminal domain by alphascreen assay
Outline: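 Competitive AlphaScreen assay: test compound competes with CAI-biotin peptide for binding to GST-CA. IC50 is the compound concentration that lowers the AlphaScreen signal by 50%.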

[2] = Solubility of compound in PBS by UV spectral analysis; type: physicochemical
[3] = tested on: Human immunodeficiency virus 1; assay: Antiviral activity against HIV1 NL4-3 infected in human MT4 cells assessed as inhibition of viral replication after 3 days by luciferase reporter gene assay; type: functional, organism-based; conditions: Human immunodeficiency virus 1, NL4-3, MT4, 72 h
Outline: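 Two-fold serial dilutions of compound were added to MT-4 cells infected with HIV-1 NL4-3 carrying a Renilla luciferase reporter. Replication was read as luciferase activity after 3 days. EC50 is the concentration inhibiting replication by 50%.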

[4] = Cytotoxicity against human MT4 cells after 72 hrs by XTT assay; type: cell-based
Outline: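 The XTT read-out was run in parallel with the MT-4 infectivity assay, with two-fold serial compound dilutions on MT-4 cells.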

Sequence of Structural capsid protein (Q76129 whole entry, the tested form may be a part): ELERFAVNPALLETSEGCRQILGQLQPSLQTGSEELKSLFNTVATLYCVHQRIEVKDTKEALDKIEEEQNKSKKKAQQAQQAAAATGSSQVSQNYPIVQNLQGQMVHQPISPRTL

SMILES | IC50 [1] | solubility [2] | EC50 [3] | CC50 at 72 h [4]
Cc1cc(Nc2ccc(C(=O)N3CCN(C(=O)C4CCCO4)CC3)cc2)nc(-c2cccnc2)n1 (configuration not stated) | 54 µM | 99 µM (≈ 46.8 µg/mL) | – | –
CC(=O)c1ccc(Nc2cc(C)nc(-c3cccnc3)n2)cc1F | 25 µM | 32 µM (≈ 10.3 µg/mL) | – | –
CC(=O)c1ccc(Nc2ccnc(-c3cccnc3)n2)cc1 | 53 µM | 98 µM (≈ 28.5 µg/mL) | – | –
CC(=O)c1cccc(Nc2ccnc(-c3cccnc3)n2)c1 | 39 µM | 97 µM (≈ 28.2 µg/mL) | – | –
Cc1cc(Nc2ccc(C(=O)NCCF)cc2)nc(-c2cccnc2)n1 | 8 µM | 99 µM (≈ 34.8 µg/mL) | 25 µM | 44 µM
CCOC(=O)c1ccc(Nc2cc(C)nc(-c3ccncc3)n2)cc1 | 36 µM | 4 µM (≈ 1.34 µg/mL) | – | –
CC(=O)c1cccc(Nc2cc(C)nc(-c3ccncc3)n2)c1 | > 100 µM | 29 µM (≈ 8.83 µg/mL) | – | –
Fc1ccc(Nc2ccnc(-c3cccnc3)n2)cc1F | 38 µM | 67 µM (≈ 19 µg/mL) | – | –
Cc1cc(Nc2ccc(C(=O)NCCF)cc2)nc(-c2ccncc2)n1 | > 100 µM | 40 µM (≈ 14.1 µg/mL) | – | –
CC(=O)c1ccc(Nc2ccnc(-c3ccncc3)n2)cc1 | > 100 µM | 37 µM (≈ 10.7 µg/mL) | – | –
CCOC(=O)c1cccc(Nc2ccnc(-c3ccncc3)n2)c1 | > 100 µM | 46 µM (≈ 14.7 µg/mL) | – | –
CCOC(=O)c1cccc(Nc2ccnc(-c3cccnc3)n2)c1 | 21 µM | 92 µM (≈ 29.5 µg/mL) | – | –
CC(=O)c1ccc(Nc2cc(C)nc(-c3cccnc3)n2)cc1 | 12 µM | 94 µM (≈ 28.6 µg/mL) | 50 µM | 77 µM
Cc1cc(Nc2ccc(C(=O)N3CCN(c4ccc(F)cc4)CC3)cc2)nc(-c2cccnc2)n1 | 20 µM | 42 µM (≈ 19.7 µg/mL) | – | –
CCOC(=O)c1ccc(Nc2ccnc(-c3ccncc3)n2)cc1 | 28 µM | 52 µM (≈ 16.7 µg/mL) | – | –
CC(=O)c1cc(Nc2cc(C)nc(-c3cccnc3)n2)ccc1F | 9 µM | 40 µM (≈ 12.9 µg/mL) | > 100 µM | > 100 µM
O=C(NCCF)c1cc(Nc2ccnc(-c3cccnc3)n2)ccc1F | 68 µM | 97 µM (≈ 34.5 µg/mL) | – | –
CC(=O)c1ccc(F)c(Nc2cc(C)nc(-c3cccnc3)n2)c1 | > 100 µM | 58 µM (≈ 18.7 µg/mL) | – | –

SMILES | IC50 [1] | solubility [2] | EC50 [3] | CC50 at 72 h [4]
Cc1cc(Nc2cc(F)c(F)c(F)c2)nc(-c2cccnc2)n1 | 22 µM | 73 µM (≈ 23.1 µg/mL) | – | –
CCOC(=O)c1ccc(Nc2ccnc(-c3cccnc3)n2)c(F)c1 | 30 µM | 53 µM (≈ 17.9 µg/mL) | – | –
Cc1cc(Nc2ccc(C(=O)NCCF)c(F)c2)nc(-c2ccncc2)n1 | > 100 µM | 9 µM (≈ 3.32 µg/mL) | – | –
Cc1cc(Nc2ccc(C(=O)NCCF)cc2F)nc(-c2cccnc2)n1 | 15 µM | 50 µM (≈ 18.5 µg/mL) | > 100 µM | > 100 µM
Cc1cc(Nc2ccc(C(=O)NCCF)c(F)c2)nc(-c2cccnc2)n1 | 3 µM | 98 µM (≈ 36.2 µg/mL) | 20 µM | 35 µM
Fc1ccc(Nc2ccnc(-c3ccncc3)n2)cc1F | 81 µM | 42 µM (≈ 11.9 µg/mL) | – | –
Cc1cc(Nc2cc(C(=O)NCCF)ccc2F)nc(-c2cccnc2)n1 | 52 µM | 98 µM (≈ 36.2 µg/mL) | – | –
O=C(NCCF)c1ccc(Nc2ccnc(-c3cccnc3)n2)cc1 | 34 µM | 99 µM (≈ 33.4 µg/mL) | – | –
CCOC(=O)c1ccccc1Nc1ccnc(-c2cccnc2)n1 | > 100 µM | 94 µM (≈ 30.1 µg/mL) | – | –
CC(=O)c1cc(Nc2cc(C)nc(-c3ccncc3)n2)ccc1F | 83 µM | 23 µM (≈ 7.41 µg/mL) | – | –
CCOC(=O)c1ccc(Nc2ccnc(-c3cccnc3)n2)cc1 | 19 µM | 61 µM (≈ 19.5 µg/mL) | – | –
O=C(NCCF)c1ccc(Nc2ccnc(-c3cccnc3)n2)c(F)c1 | 73 µM | 96 µM (≈ 34.1 µg/mL) | – | –
O=C(NCCF)c1ccc(Nc2ccnc(-c3cccnc3)n2)cc1F | 43 µM | 84 µM (≈ 29.8 µg/mL) | – | –
CC(=O)c1cccc(Nc2cc(C)nc(-c3cccnc3)n2)c1 | 10 µM | 95 µM (≈ 28.9 µg/mL) | 23 µM | 64 µM
CCOC(=O)c1ccc(Nc2cc(C)nc(-c3cccnc3)n2)cc1 | 21 µM | 71 µM (≈ 23.7 µg/mL) | – | –
CC(=O)c1ccc(Nc2cc(C)nc(-c3ccncc3)n2)cc1 | 54 µM | 6 µM (≈ 1.83 µg/mL) | – | –
O=C(NCCF)c1ccc(Nc2ccnc(-c3ccncc3)n2)cc1 | > 100 µM | 97 µM (≈ 32.7 µg/mL) | – | –
